Publication PMC9063861 (RSC Advances, 2019)
pKi: −log10 of the molar value.

Tests used:
[1] = molecular target: T1, Horseradish peroxidase (HRP) (Armoracia rusticana, UniProt P00433); test: Kinetics of the oxidation of flavones catalyzed by HRP; assay type: biochemical
T1 sequence (P00433 31-338 limits assumed): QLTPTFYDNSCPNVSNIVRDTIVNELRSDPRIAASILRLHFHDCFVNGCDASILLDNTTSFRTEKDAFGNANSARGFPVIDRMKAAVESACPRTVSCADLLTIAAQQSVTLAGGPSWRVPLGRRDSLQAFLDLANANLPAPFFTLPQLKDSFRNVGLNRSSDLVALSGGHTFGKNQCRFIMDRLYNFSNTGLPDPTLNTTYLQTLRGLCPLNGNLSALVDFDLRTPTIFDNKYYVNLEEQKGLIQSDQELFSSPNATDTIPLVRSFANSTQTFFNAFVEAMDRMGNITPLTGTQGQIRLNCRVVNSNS
Summary of the method: (§1)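 Horseradish peroxidase, >250 U mg−1. Oxidation products were quantified by LC-MS/MS using ESI in negative mode with multiple reaction monitoring. The mobile phase was acetonitrile–0.1% formic acid (aq) at 450 μL min−1. Nitrogen served as curtain and collision gas, at 13 and 6 psi respectively.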

[2] = molecular target: Laccase from Trametes versicolor; test: Kinetics of the oxidation of flavones catalyzed by laccase; assay type: biochemical
Summary of the method: as §1, with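 “Laccase from Trametes versicolor, 120” for “Horseradish peroxidase, >250”, “g−1.” for “mg−1.”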

| SMILES | kinetic model of oxidation by HRP [1] | kinetic model of oxidation by laccase [2] | K m ([1]; formation of the named product) [µM] | n (Hill kinetic model) ([1]; formation of the named product) | K m ([2]; formation of the named product) [mM] | pKi ([2]; read-out: Ki (inhibitory effect on laccase)) |
| --- | --- | --- | --- | --- | --- | --- |
| O=C1C[C@@H](c2ccc(O)cc2)Oc2cc(O)cc(O)c21 [compound 8, naringenin] | substrate inhibition kinetics | – | – | – | – | – |
| O=c1cc(-c2ccc(O)cc2)oc2cc(O)cc(O)c12 [compound 1, apigenin] | Hill kinetic model | – | 163.5 | 2.944 | – | – |
| O=c1c(O)c(-c2ccc(O)cc2)oc2cc(O)cc(O)c12 [compound 5, kaempferol] | – | substrate inhibition kinetic model | – | – | 8.288 ± 0.401 | 2.78 |

More lines, now with the values ahead:

| kinetic model of oxidation by HRP [1] | kinetic model of oxidation by laccase [2] | K m ([1]; formation of the named product) [µM] | n (Hill kinetic model) ([1]; formation of the named product) | K m ([2]; formation of the named product) [mM] | pKi ([2]; read-out: Ki (inhibitory effect on laccase)) | SMILES |
| --- | --- | --- | --- | --- | --- | --- |
| Hill kinetic model | Hill-kinetic model | – | – | – | – | O=c1c(-c2ccc(O)cc2)coc2cc(O)ccc12 [compound 10, daidzein] |
| substrate inhibition kinetics | Hill-kinetic model | – | – | – | – | O=C(/C=C/c1ccc(O)cc1)c1ccc(O)cc1O [compound 12, isoliquiritigenin] |
